ChEMBL document CHEMBL1154085, “Diamine-based human histamine H3 receptor antagonists: (4-aminobutyn-1-yl)benzylamines” (Eur J Med Chem, 2009)
Active and inactive are the calls of the source. No cut-off for these calls is given here.

Tests used:
[1] = biological target: T1, Histamine H3 receptor (Homo sapiens, UniProt Q9Y5N1); assay: Displacement of [3H]N-alpha-methylhistamine from human histamine H3 receptor expressed in SK-N-MC cells; assay type: cell-based
Outline: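 Membranes prepared from SK-N-MC cells expressing human H3 receptor, homogenized in 50 mM Tris/5 mM EDTA, pH 7.4. Incubated with 0.8 nM [3H]-N-alpha-methylhistamine ± compound, 60 min, 25 °C. Filtration over polyethylenimine-treated glass fiber filters with four ice-cold washes. Nonspecific binding defined with 10 µM histamine.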

[2] = biological target: T1, Histamine H3 receptor; assay: Antagonist activity at human histamine H3 receptor expressed in SK-N-MC cells assessed as inhibition of forskolin-stimulated cAMP accumulation treated 10 min before histamine challenge; assay type: functional, cell-based; details: read-out: pA2 (converted)
Outline: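 SK-N-MC sublines stably carrying human H3 receptor plus a beta-galactosidase reporter driven by multiple cAMP responsive elements. Antagonist added 10 min before histamine; forskolin (5 µM final) 5 min after histamine; 6 h at 37 °C. Lysis, then chlorophenol red beta-D-galactopyranoside substrate, absorbance 570 nm. pA2 from Schild regression of rightward shifts in histamine curves; mean of at least three determinations.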

[3] = biological target: Cytochrome P450 2C19 (Homo sapiens, UniProt P33261); assay: Inhibition of CPY2C19 at >40 uM
[4] = biological target: Histamine H4 receptor (Homo sapiens, UniProt Q9H3N8); assay: Displacement of […] from histamine H4 receptor expressed in SK-N-MC cells; assay type: cell-based
[5] = Oral bioavailability in rat; assay type: ADME, organism-based; details: in vivo
[6] = biological target: T2, hERG (KCNH2) (Homo sapiens, UniProt Q12809); assay: Inhibition of human ERG at 10 uM; details: read-out: Activity
[7] = test system: Rattus norvegicus; assay: Ex vivo histamine H3 receptor occupancy in rat striatum at 30 mg/kg, po after 1 hr; assay type: functional
Outline: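 Ex vivo autoradiography in rat striatum, coronal sections, using [3H]-R-alpha-methylhistamine as radioligand. Oral dosing at 0.1, 0.3, 1, 3, 10 or 30 mg/kg; brains taken 1 h post-dose to measure H3 receptor occupancy.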

[8] = biological target: Cytochrome P450 3A4 (Homo sapiens, UniProt P08684); assay: Inhibition of CPY3A4 at >40 uM
[9] = biological target: T3, Cytochrome P450 1A2 (Homo sapiens, UniProt P05177); assay: Inhibition of CPY1A2 at >40 uM
T3 sequence (P05177 whole entry): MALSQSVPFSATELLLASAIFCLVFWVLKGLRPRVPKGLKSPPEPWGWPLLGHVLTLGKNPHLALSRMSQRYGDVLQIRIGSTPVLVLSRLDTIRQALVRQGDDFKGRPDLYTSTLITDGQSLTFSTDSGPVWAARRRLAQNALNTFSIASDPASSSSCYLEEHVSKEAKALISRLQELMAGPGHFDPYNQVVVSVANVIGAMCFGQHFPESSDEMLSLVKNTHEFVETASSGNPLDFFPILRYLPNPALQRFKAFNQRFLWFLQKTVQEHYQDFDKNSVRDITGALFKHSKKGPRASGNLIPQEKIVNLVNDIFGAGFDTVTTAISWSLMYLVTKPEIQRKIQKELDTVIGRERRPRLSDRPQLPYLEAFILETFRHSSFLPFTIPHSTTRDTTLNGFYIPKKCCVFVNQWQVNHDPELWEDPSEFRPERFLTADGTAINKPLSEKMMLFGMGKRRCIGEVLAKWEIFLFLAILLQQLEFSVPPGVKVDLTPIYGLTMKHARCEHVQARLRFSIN

[10] = biological target: Histamine H1 receptor (Homo sapiens, UniProt P35367); assay: Displacement of […] from histamine H1 receptor expressed in SK-N-MC cells; assay type: cell-based
[11] = test system: Rattus norvegicus; assay: Wake promoting activity in Sprague-Dawley rat assessed as effect on rapid eye movement sleep at 10 mg/kg, sc; assay type: functional, organism-based; design: dose 10 mg/kg
Outline: (§1)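 Male adult Sprague-Dawley rats chronically implanted with EEG/EMG electrodes, given 10 mg/kg s.c. or saline vehicle 2 h after light-phase onset. Recording for 8 h, visually scored in 10 s epochs as wake, NREM or REM. Time per 1 h interval as % of recording time; n = 5 animals; vehicle vs compound by paired t-test.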

[12] = biological target: T4, Histamine H3 receptor (Rattus norvegicus, UniProt Q9QYN8); assay: Antagonist activity at rat H3 receptor expressed in SK-N-MC cells assessed as inhibition of forskolin-stimulated cAMP accumulation treated 10 min before histamine challenge; assay type: functional, cell-based; details: read-out: pA2 (converted)
[13] = biological target: T4, Histamine H3 receptor; assay: Displacement of [3H]N-alpha-methylhistamine from rat histamine H3 receptor expressed in SK-N-MC cells; assay type: cell-based
Outline: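 Membranes from homogenized SK-N-MC cells expressing the rat H3 receptor, in 50 mM Tris/5 mM EDTA pH 7.4. Incubated with 0.8 nM [3H]-Nα-methylhistamine ± compound for 60 min at 25 °C, then filtered and washed with ice-cold buffer. Nonspecific binding was defined with 10 μM histamine.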

[14] = Half life in po dosed rat; assay type: ADME, organism-based; details: in vivo
[15] = biological target: Cytochrome P450 2D6 (Homo sapiens, UniProt P10635); assay: Inhibition of CPY2D6 at >40 uM
[16] = test system: Rattus norvegicus; assay: Wake promoting activity in Sprague-Dawley rat assessed as decrease in non-rapid eye movement sleep at 10 mg/kg, sc; assay type: functional, organism-based; design: dose 10 mg/kg; outline: as §1
[17] = biological target: Cytochrome P450 2C9 (Homo sapiens, UniProt P11712); assay: Inhibition of CPY2C9 at >40 uM
[18] = biological target: T2, hERG (KCNH2); assay: Inhibition of human ERG at 3 uM; details: read-out: Activity

T1 sequence (Q9Y5N1 whole entry): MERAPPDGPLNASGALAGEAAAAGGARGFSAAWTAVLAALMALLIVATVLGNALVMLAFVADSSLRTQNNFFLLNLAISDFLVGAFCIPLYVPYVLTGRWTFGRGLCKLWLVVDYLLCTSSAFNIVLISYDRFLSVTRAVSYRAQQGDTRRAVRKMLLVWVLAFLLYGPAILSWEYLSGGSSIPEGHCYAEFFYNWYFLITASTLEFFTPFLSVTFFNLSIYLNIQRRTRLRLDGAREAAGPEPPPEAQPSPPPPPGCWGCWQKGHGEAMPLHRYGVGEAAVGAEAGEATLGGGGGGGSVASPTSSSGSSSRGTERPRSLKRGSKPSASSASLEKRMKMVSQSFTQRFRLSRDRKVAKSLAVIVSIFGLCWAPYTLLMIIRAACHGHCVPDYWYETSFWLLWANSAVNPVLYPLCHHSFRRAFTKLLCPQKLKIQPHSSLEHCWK
T2 sequence (Q12809 whole entry): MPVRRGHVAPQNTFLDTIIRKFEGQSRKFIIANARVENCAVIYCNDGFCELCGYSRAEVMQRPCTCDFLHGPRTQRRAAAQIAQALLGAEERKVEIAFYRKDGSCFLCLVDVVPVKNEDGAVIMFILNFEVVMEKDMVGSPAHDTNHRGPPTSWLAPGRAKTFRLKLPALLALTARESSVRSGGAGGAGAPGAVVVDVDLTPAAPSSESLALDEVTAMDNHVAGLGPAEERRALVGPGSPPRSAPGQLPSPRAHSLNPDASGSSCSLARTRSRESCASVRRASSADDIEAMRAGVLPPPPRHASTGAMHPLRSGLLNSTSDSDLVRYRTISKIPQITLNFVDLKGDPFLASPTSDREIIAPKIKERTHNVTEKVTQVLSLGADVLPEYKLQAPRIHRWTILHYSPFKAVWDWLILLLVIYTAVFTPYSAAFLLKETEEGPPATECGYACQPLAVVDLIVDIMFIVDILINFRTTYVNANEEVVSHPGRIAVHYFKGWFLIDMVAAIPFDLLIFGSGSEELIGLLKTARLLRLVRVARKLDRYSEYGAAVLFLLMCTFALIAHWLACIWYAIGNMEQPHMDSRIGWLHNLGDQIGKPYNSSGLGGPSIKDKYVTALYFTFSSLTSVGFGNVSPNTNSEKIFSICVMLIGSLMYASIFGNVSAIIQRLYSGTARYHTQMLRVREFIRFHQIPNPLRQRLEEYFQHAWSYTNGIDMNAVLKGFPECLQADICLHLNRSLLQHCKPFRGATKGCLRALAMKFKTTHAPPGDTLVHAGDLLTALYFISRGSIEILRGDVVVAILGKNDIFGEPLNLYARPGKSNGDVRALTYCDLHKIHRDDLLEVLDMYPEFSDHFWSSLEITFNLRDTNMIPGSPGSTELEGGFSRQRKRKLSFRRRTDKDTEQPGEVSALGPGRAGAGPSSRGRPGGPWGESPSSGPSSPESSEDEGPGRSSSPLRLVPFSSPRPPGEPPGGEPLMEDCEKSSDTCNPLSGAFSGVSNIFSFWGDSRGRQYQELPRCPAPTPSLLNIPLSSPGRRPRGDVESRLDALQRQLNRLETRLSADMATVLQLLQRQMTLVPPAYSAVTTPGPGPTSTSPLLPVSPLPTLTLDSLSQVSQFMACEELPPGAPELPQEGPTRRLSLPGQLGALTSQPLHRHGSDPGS
T4 sequence (Q9QYN8 whole entry): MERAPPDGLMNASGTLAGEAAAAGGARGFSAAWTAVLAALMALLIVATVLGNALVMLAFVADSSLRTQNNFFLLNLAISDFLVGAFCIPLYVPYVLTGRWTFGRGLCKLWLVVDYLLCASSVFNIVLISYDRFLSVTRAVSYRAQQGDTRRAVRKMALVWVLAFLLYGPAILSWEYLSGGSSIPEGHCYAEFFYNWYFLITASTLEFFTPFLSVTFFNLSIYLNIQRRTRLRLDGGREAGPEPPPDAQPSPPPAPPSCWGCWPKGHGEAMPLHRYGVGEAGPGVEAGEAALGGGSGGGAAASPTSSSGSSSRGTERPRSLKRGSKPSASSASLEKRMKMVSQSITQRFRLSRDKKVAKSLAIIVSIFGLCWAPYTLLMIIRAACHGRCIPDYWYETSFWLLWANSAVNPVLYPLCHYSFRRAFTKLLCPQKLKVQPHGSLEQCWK
Sequence of Histamine H1 receptor (P35367 whole entry): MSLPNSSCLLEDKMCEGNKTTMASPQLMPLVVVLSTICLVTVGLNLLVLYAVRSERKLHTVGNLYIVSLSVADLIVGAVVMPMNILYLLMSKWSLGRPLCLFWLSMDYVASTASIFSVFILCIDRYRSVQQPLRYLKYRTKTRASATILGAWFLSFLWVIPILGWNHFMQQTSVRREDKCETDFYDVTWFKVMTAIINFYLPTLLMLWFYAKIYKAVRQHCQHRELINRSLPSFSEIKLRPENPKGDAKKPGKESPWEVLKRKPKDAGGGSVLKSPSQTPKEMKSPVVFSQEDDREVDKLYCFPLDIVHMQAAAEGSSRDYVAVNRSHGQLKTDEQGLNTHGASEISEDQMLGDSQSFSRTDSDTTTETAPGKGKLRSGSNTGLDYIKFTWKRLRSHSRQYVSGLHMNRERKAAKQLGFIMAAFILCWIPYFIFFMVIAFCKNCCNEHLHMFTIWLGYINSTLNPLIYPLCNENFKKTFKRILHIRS
Sequence of Cytochrome P450 2C19 (P33261 whole entry): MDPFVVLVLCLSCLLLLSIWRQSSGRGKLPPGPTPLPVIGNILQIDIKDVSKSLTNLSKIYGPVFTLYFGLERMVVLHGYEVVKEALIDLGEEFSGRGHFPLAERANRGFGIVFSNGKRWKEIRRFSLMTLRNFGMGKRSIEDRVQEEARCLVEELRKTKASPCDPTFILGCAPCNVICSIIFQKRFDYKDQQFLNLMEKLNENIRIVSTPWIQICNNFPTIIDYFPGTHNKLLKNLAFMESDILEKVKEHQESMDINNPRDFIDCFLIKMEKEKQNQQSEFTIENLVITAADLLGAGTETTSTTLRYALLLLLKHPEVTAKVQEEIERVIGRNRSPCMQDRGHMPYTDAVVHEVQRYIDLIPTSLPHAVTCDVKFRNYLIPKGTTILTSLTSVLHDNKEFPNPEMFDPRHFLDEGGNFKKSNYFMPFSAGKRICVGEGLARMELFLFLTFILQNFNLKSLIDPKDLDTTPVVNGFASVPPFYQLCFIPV
Sequence of Cytochrome P450 2D6 (P10635 whole entry): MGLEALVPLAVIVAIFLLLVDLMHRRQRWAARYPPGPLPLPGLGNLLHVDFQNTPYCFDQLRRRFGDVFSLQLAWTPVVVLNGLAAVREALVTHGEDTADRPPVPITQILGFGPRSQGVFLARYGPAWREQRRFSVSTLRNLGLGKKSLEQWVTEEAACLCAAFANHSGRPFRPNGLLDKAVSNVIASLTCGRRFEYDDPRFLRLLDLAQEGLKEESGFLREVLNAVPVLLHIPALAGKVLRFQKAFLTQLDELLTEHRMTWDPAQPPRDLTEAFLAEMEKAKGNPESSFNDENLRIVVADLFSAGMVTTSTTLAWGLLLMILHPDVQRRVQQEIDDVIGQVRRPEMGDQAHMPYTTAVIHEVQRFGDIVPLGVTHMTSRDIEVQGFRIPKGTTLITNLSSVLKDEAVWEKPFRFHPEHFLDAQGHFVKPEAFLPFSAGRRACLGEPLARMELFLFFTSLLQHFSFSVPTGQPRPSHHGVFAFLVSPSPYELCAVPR
Sequence of Cytochrome P450 2C9 (P11712 whole entry): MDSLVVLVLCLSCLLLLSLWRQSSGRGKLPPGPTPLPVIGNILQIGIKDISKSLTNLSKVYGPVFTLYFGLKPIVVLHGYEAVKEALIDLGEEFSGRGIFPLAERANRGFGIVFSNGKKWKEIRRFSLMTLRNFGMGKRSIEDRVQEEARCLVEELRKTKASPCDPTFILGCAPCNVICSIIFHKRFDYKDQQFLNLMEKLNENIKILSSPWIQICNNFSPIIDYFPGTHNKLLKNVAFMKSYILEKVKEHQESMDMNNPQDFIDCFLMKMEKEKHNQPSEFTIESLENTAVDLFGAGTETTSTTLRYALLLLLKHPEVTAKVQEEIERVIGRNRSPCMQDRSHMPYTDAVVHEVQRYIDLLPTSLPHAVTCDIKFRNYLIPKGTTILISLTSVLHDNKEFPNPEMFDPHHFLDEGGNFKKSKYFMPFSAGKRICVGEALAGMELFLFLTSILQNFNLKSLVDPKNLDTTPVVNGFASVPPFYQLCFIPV
Sequence of Cytochrome P450 3A4 (P08684 whole entry): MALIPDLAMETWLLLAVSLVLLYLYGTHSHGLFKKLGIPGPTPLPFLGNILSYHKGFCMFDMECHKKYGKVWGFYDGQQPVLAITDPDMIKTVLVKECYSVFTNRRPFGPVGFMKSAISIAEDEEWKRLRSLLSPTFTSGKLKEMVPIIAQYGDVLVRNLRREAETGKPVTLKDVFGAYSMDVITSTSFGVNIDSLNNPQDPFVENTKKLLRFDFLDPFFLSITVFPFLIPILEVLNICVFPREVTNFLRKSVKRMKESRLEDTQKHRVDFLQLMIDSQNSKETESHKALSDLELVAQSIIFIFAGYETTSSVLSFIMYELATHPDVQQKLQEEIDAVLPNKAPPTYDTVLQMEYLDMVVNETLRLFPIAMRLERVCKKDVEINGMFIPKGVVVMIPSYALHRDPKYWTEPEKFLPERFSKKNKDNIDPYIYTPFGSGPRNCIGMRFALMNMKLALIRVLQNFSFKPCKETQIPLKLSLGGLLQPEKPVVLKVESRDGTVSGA

SMILES | Ki [1] | also measured
CN1CCN(Cc2ccc(C#CCCN3CCCCC3)cc2)CC1 | 0.977 nM | 
C(#Cc1ccc(CN2CCCCC2)cc1)CCN1CCSCC1 | 3.8 nM | 
C(#Cc1ccc(CN2CCC(Cc3ccccc3)CC2)cc1)CCN1CCCCC1 | 3.47 nM | 
CN(C)Cc1ccc(C#CCCN2CCCCC2)cc1 | 0.912 nM | 
C(#Cc1ccc(CN2CCN(Cc3ccccc3)CC2)cc1)CCN1CCCCC1 | 1.91 nM | 
C(#Cc1ccc(CN2CCOCC2)cc1)CCN1CCCCC1 | 1.74 nM | Kb [2]: 3.24 nM
OC1CCN(Cc2ccc(C#CCCN3CCCCC3)cc2)CC1 | 0.891 nM | 
C(#Cc1ccc(CN2CCCCC2)cc1)CCN1CCOCC1 | 5.01 nM | 
NC(=O)C1CCN(Cc2ccc(C#CCCN3CCCCC3)cc2)CC1 | 0.759 nM | 
C(#Cc1cccc(CN2CCOCC2)c1)CCN1CCCCC1 |  | inhibition (INH) [3]: Not Active; Ki [4]: > 10000 nM; bioavailability [5]: 11%; inhibition at 10 µM [6]: 13.7%; ED50 [7]: 6.5 mg/kg; inhibition (INH) [8]: Not Active; inhibition (INH) [9]: Not Active; Ki [10]: > 10000 nM; Activity [11]: inactive; Kb [12]: 4.68 nM; Ki [13]: 7.08 nM; half-life [14]: 1.5 h; inhibition (INH) [15]: Not Active; Activity [16]: Active; inhibition (INH) [17]: Not Active; inhibition at 3 µM [18]: 8.3%
CC(C)N1CCN(Cc2ccc(C#CCCN3CCCCC3)cc2)CC1 | 0.871 nM | 
CN1CCN(CCC#Cc2ccc(CN3CCCCC3)cc2)CC1 | 5.25 nM | 
CCN(CC)CCC#Cc1ccc(CN2CCCCC2)cc1 | 1.35 nM | 

Further lines, with some results ahead:

Ki [1] | SMILES | also measured
0.724 nM | CN1CCN(Cc2cccc(C#CCCN3CCCCC3)c2)CC1 | 
0.676 nM | C(#Cc1ccc(CN2CCCCC2)cc1)CCN1CCCC1 | 
0.617 nM | C(#Cc1ccc(CN2CCCC2)cc1)CCN1CCCCC1 | 
0.776 nM | C(#Cc1cccc(CN2CCCCC2)c1)CCN1CCCCC1 | Kb [2]: 0.0813 nM
83.2 nM | C(#Cc1ccccc1CN1CCCCC1)CCN1CCCCC1 | 
0.513 nM | C(#Cc1ccc(CN2CCCCC2)cc1)CCN1CCCCC1 | Kb [2]: 0.148 nM
81.3 nM | C(#Cc1cccc(CN2CCCC2)c1)CCN1CCCCC1 | 
14.5 nM | C(#Cc1cccc(CN2CCCCC2)c1)CCN1CCOCC1 | 
0.55 nM | NC(=O)C1CCN(Cc2cccc(C#CCCN3CCCCC3)c2)CC1 | 
